Activity calls are given as the source filed them. The calls are words filed in the database; no cut-off is given here.
Assays:
[1] = Inhibition of H+/K+ ATPase in hog gastric mucosa; format: tissue-based, Sus scrofa
Summary of the method: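 Hog gastric mucosa H+/K+-ATPase (0.5-1 µg/100 µL, with nigericin 1:1) in 4 mM Pipes/8 mM Tris pH 7.4, 0.25 M sucrose, 1 mM MgCl2, stimulated by 1 mM KCl. Compound 1e-4 to 1e-9 M final from DMSO stocks. Started with 1 mM Na-ATP, 30 min room temperature. Phosphate read by malachite green at 680 nm after 15 min.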

[2] = tested on: Gastric gland; assay: Inhibition of acid secretion in rabbit intact gastric glands assessed as […] accumulation; format: functional, tissue-based; conditions: Oryctolagus cuniculus
Summary of the method: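 Isolated gastric glands in Krebs-Henseleit with 2 mg/mL rabbit serum albumin and 2 mg/mL glucose. Incubated 30 min at 37 °C, shaking, with 0.125 µM 14C-aminopyrine at pH 7.4, stimulated by 1 mM dibutyryl cAMP, inhibitor 3 nM-100 µM. Stopped by centrifugation. Accumulation taken from pellet/supernatant radioactivity ratio. IC50 from fitted inhibition equation.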

[3] = tested on: Rattus norvegicus; assay: Inhibition of pentagastrin-stimulated acid secretion in intraduodenally dosed perfused Ghosh Schild rat stomach; format: functional; conditions: intraduodenal
Summary of the method: (§1)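 Anaesthetised rat with perfused stomach: 37 °C saline at 0.5 mL/min. Effluent titrated to pH 7 with 0.01 N NaOH in 15-min fractions. Secretion driven by continuous iv pentagastrin, 1 µg/kg (1.65 mL/h). Compound given intraduodenally in 2.5 mL/kg volume 60 min after infusion start. Body temperature held at 37.8-38 °C.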

[4] = Distribution coefficient, log D of the compound; format: physicochemical; conditions: octanol/water
Summary of the method: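 Distribution between 1-octanol and aqueous KCl measured by potentiometric titration over pH 2.0-11.0 at 25 °C.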

[5] = Dissociation constant, pKa of the compound; format: physicochemical
Summary of the method: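 Potentiometric cosolvent titration in 0.15 mol/L KCl, pH 2.0-11.0, 25 °C, methanol as cosolvent in varying portions; titrants 0.5 mol/L KOH and HCl.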

[6] = tested on: Rattus norvegicus; assay: Inhibition of pentagastrin-stimulated acid secretion in perfused Ghosh Schild rat stomach at 1 umol/kg, intraduodenal; format: functional; parameters: scale not given: the % may be the effect or the level left; summary of the method: as §1

SMILES	pIC50 [1]	IC50 [2] [nM]	ED50 [3] [µmol/kg]	logD [4]	pKa [5]	Activity [2]	Activity [6] [%]
Cc1nc2c3c(c(C(=O)N(C)C)cn2c1Br)CC[C@@H](c1ccccc1)O3	5	6310	1.5	–	–	–	–
CON(C)C(=O)c1cn2c(C)c(C)nc2c2c1CCC(c1ccccc1)O2 (racemic)	5.8	398	0.4	2.6	6.49	–	–
CC(=O)c1c(C)nc2c3c(c(C(=O)N(C)C)cn12)CCC(c1ccccc1)O3 (racemic)	< 4	–	–	2.55	3.73	inactive	55
Cc1nc2c3c(c(C(=O)N4CCCC4)cn2c1C)CCC(c1ccccc1)O3 (racemic)	5.8	316	–	2.83	6.73	–	47
Cc1nc2c3c(c(C(=O)N(C)C)cn2c1C)CC[C@@H](c1ccc(F)cc1)O3	6.5	158	0.25	–	–	–	–
Cc1nc2c3c(c(C(=O)N(C)C)cn2c1Br)CCC(c1ccccc1)O3 (racemic)	4.9	12600	1	3.2	4.68	–	–
Cc1nc2c3c(c(C(=O)N4CCCC4)cn2c1C)CC[C@@H](c1ccccc1)O3	6.4	200	1	–	–	–	–
Cc1nc2c3c(c(C(=O)NC4CCC4)cn2c1C)CCC(c1ccccc1)O3 (racemic)	5.2	398	–	3.76	6.68	–	26
CC#CC(=O)c1c(C)nc2c3c(c(C(=O)N(C)C)cn12)CCC(c1ccccc1)O3 (racemic)	6.2	–	–	3.2	3.2	inactive	43
CCOC(=O)c1cn2c(C)c(C)nc2c2c1CCC(c1ccccc1)O2 (racemic)	6	2510	–	4.56	6.35	–	34
Cc1nc2c3c(c(C(N)=O)cn2c1C)CC[C@@H](c1ccccc1)O3	–	1580	1	–	–	–	–
Cc1nc2c3c(c(C(=O)N(C)C)cn2c1C)CC[C@@H](c1ccccc1)O3	6.8	200	0.22	–	–	–	–
CNC(=O)c1cn2c(C)c(C)nc2c2c1CCC(c1ccccc1)O2 (racemic)	5.6	1000	0.6	2.8	6.74	–	–
Cc1ccccc1C1CCc2c(C(=O)N(C)C)cn3c(C)c(C)nc3c2O1 (racemic)	6.2	200	0.4	2.76	6.74	–	–
Cc1nc2c3c(c(C(=O)N(C)C)cn2c1CO)CC[C@H](c1ccccc1)O3	4.2	–	> 6	–	–	inactive	–
Cc1ccccc1[C@H]1CCc2c(C(=O)N(C)C)cn3c(C)c(C)nc3c2O1	6.1	251	1.3	–	–	–	–
CC#CC(O)c1c(C)nc2c3c(c(C(=O)N(C)C)cn12)CCC(c1ccccc1)O3 (racemic)	< 4	–	–	2.5	5.58	–	22
CCc1c(C)nc2c3c(c(C(=O)N(C)C)cn12)CCC(c1ccccc1)O3 (racemic)	5	2000	–	3	6.7	–	30
Cc1nc2c3c(c(C(N)=O)cn2c1C)CCC(c1ccccc1)O3 (racemic)	5.9	2510	0.8	2.53	6.52	–	–

SMILES	pIC50 [1]	IC50 [2] [nM]	ED50 [3] [µmol/kg]	logD [4]	pKa [5]	Activity [2]	Activity [6] [%]
CC(=O)c1c(C)nc2c3c(c(C(=O)N(C)C)cn12)CC[C@@H](c1ccccc1)O3	< 4	–	0.1	–	–	inactive	–
Cc1nc2c3c(c(C(=O)N(C)C)cn2c1C)CCC(c1ccccc1F)O3 (racemic)	5.9	631	–	2.8	6.78	–	73
Cc1nc2c3c(c(C(=O)NC4CC4)cn2c1C)CCC(c1ccccc1)O3 (racemic)	6	1000	–	3.22	6.69	–	82
Cc1nc2c3c(c(C(=O)NC4CC4)cn2c1C)CC[C@@H](c1ccccc1)O3	5.7	100	0.25	–	–	–	–
Cc1nc2c3c(c(C(=O)N4CCC4)cn2c1C)CC[C@@H](c1ccccc1)O3	6.4	50.1	0.2	–	–	–	–
CON(C)C(=O)c1cn2c(C)c(C)nc2c2c1CC[C@@H](c1ccccc1)O2	5.6	–	0.4	–	–	–	–
Cc1ccccc1[C@@H]1CCc2c(C(=O)N(C)C)cn3c(C)c(C)nc3c2O1	6.3	251	0.4	–	–	–	–
Cc1nc2c3c(c(C(=O)N(C)C)cn2c1CN(C)C)CCC(c1ccccc1)O3 (racemic)	5	–	–	1.8	4.09	–	20
Cc1nc2c3c(c(C(=O)N(C)C)cn2c1CO)CCC(c1ccccc1)O3 (racemic)	5.6	31600	–	1.52	5.86	–	55
Cc1nc2c3c(c(C(=O)N(C)C)cn2c1C)CCC(c1ccc(F)cc1)O3 (racemic)	6.2	398	0.35	2.78	6.74	–	–
Cc1nc2c3c(c(C(=O)N(C)C)cn2c1C)CC[C@@H](c1ccccc1F)O3	6.3	79.4	0.2	–	–	–	–
Cc1nc2c3c(c(C4=NCCO4)cn2c1C)CCC(c1ccccc1)O3 (racemic)	6	794	2	–	–	–	–
Cc1nc2c3c(c(C(=O)N(C)C)cn2c1C)CC[C@H](c1ccc(F)cc1)O3	5.7	1000	1.5	–	–	–	–
Cc1nc2c3c(c(C(=O)N4CC4)cn2c1C)CCC(c1ccccc1)O3 (racemic)	5.3	398	–	2.9	6.63	–	35
CCc1c(C)nc2c3c(c(C(=O)N(C)C)cn12)CC[C@@H](c1ccccc1)O3	5.5	1260	1.2	–	–	–	–
Cc1nc2c3c(c(C(=O)Nc4ccccc4)cn2c1C)CCC(c1ccccc1)O3 (racemic)	5.5	251	0.3	5	6.59	–	–
Cc1nc2c3c(c(C(=O)N(C)C)cn2c1CO)CC[C@@H](c1ccccc1)O3	5.8	7940	5	–	–	–	–
Cc1nc2c3c(c(C(=O)N(C)C)cn2c1C)CCC(c1ccccc1)O3 (racemic)	5.8	501	0.5	2.83	7.15	–	–
